From PMC10720030 (ACS Omega, 2023)
Values joined by “and” are separate entries in the source; they are usually repeats but may differ in a detail not shown here. Equal entries are not always repeated. Where two headings read alike, the source gives them in different places.

Assays:
[1] = system: breast MCF-7 cancer cells; experiment: Cytotoxicity using the MTT assay, MCF-7; type: cell-based; settings: for inhibition at 100 µM: read-out: % of cell inhibition ± SD at [100 μM], MCF7
Summary of the method: (§1)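 MTT viability; cells grown with 10% FBS and 1% penicillin–streptomycin, exposed next day to five concentrations (0.01, 0.1, 1, 10, 100) for 48 h. MTT dye added for 3 h, then viability calculated against untreated control. IC50 taken from dose–response curve; mean ± SD of three independent triplicates (n = 3).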

liver HepG2 cancer cells = experiment: Cytotoxicity using the MTT assay, HepG2; type: cell-based; settings: for inhibition at 100 µM: read-out: % of cell inhibition ± SD at [100 μM], HepG2
Summary of the method: as §1

MCF-10A normal cells = experiment: Cytotoxicity using the MTT assay, MCF-10A; type: cell-based; settings: Homo sapiens, read-out: IC50 ± SD, MCF-10A
Summary of the method: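 Normal breast cells run in MTT viability assay. IC50 derived from dose–response curve; values are mean ± SD of three independent triplicate experiments (n = 3).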

PIM-1 kinase = PIM-1 kinase (Homo sapiens, UniProt P11309); experiment: PIM-1 kinase inhibitory assay; type: biochemical; settings: for % of kinase inhibition, PIM-1 kinase: concentration not given
Sequence of PIM-1 kinase (P11309 whole entry): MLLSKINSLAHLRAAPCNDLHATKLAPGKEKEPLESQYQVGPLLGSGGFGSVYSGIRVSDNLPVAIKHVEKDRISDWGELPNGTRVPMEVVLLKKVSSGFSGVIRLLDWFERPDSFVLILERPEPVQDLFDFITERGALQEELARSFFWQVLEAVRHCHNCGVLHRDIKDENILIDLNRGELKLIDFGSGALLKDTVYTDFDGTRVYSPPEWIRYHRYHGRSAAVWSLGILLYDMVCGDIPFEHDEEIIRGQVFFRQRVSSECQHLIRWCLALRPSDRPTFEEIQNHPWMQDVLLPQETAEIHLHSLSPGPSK

MCF-7 cells [2] = experiment: Annexin V/PI staining flow cytometry; type: cell-based; settings: MCF-7, treated at IC50, 48 h
MCF-7 cells [3] = experiment: DNA content-flow cytometry cell cycle analysis; type: cell-based; settings: MCF-7, treated at IC50, 48 h; control 29.12%
MCF-7 cells [4] = experiment: Autophagy evaluation using acridine orange flow cytometry; type: cell-based; settings: MCF-7, 48 h, control 32.8 × 10^3
MCF-7 cells [5] = experiment: Wound-healing assay; type: cell-based
[6] = system: Solid Ehrlich carcinoma (SEC); experiment: In vivo antitumor activity in SEC-bearing mice; set-up: species or system Swiss albino mice; settings: 5 mg/kg I.P.; for tumor weight: n = 6, SEC control 198.5 ± 10.6; for tumor volume: n = 6, SEC control 274.8 ± 16.6
MCF-7 = settings: read-out: IC50 against MCF-7; cited from earlier work
[7] = Homo sapiens, MCF7, 48 h, read-out: IC50 ± SD, MCF7, MCF7, MTT, 48 h, n = 3
[8] = Homo sapiens, HepG2, 48 h, read-out: IC50 ± SD, HepG2, HepG2, MTT, 48 h, n = 3
[9] = read-out: IC50 ± SD, HepG2, HepG2, MTT, 48 h, n = 3

With `C=CCSc1nnc(COc2nc(C)cc(C)c2C#N)o1` [Compound 5, 2-((5-(Allylthio)-1,3,4-oxadiazol-2-yl)methoxy)-4,6-dimethylnicotinonitrile] the inhibition at 100 µM ([1]; Homo sapiens, MCF7, 48 h) was 47 ± 1.4% and the inhibition at 100 µM (liver HepG2 cancer cells; Homo sapiens, HepG2, 48 h) was 69 ± 2.1%.

In the case of `Cc1cc(C)c(C#N)c(OCC(=O)NCc2ccccc2)n1` [Compound 14, N-Benzyl-2-((3-cyano-4,6-dimethylpyridin-2-yl)oxy)acetamide], the inhibition at 100 µM ([1]; Homo sapiens, MCF7, 48 h) is reported as 48.8 ± 1.2% and the inhibition at 100 µM (liver HepG2 cancer cells; Homo sapiens, HepG2, 48 h) is reported as 35.5 ± 1.1%.

For `Cc1cc(C)c(C#N)c(OCC(=O)N2CCOCC2)n1` [Compound 12, 4,6-Dimethyl-2-(2-morpholino-2-oxoethoxy)nicotinonitrile], the inhibition at 100 µM ([1]; Homo sapiens, MCF7, 48 h) was 84.2 ± 2.6%, the IC50 [1, 7] was 0.5 µM and the IC50 ([1]; read-out: IC50 ± SD, MCF7, MCF7, MTT, 48 h, n = 3) was 0.51 ± 0.02 µM. It also gave an inhibition at 100 µM (liver HepG2 cancer cells; Homo sapiens, HepG2, 48 h) of 85.1 ± 2.1%, an IC50 (liver HepG2 cancer cells; [8]) of 6.6 µM and an IC50 (liver HepG2 cancer cells; [9]) of 5.27 ± 0.2 µM. The IC50 (MCF-10A normal cells) was 52.9 ± 2.1 µM, the IC50 (PIM-1 kinase) was 0.0143 ± 0.0006 µM and the “% of kinase inhibition, PIM-1 kinase” value (PIM-1 kinase) was 97.5 ± 1.3%. The early apoptosis (MCF-7 cells [2]) was 23.18%, the “increase of apoptosis versus untreated control” value (MCF-7 cells [2]) was 52.2 fold and the late apoptosis (MCF-7 cells [2]) was 10.25%. For the same molecule, the total apoptosis (MCF-7 cells [2]; untreated control 0.64%) was 33.43%, the “S-phase cell population (%DIP S)” value (MCF-7 cells [3]) was 36.02% and the autophagic cell death (MCF-7 cells [4]) was 87.6 × 10^3 cells. The wound closure (MCF-7 cells [5]; MCF-7, after 48 h of treatment, control 95.6%) was 71.8%, the “average L of migration” value (MCF-7 cells [5]; MCF-7, time 72 h) was 0.32 mm and the “% closure” value (MCF-7 cells [5]; MCF-7, time 72 h, Cont.MCF-7 95.55) was 71.85%. For the same molecule, the migrated cell area (MCF-7 cells [5]; MCF-7, time 72 h, total area 0.225) was 0.161, the tumor weight [6] was 72.8 mg and 72.8 ± 1.74 mg and the tumor volume [6] was 159.2 mm^3 and 159.2 ± 10.1 mm^3. The “tumor inhibition ratio (TIR %)” value ([6]; n = 6, TIR % = C – T/C × 100) was 42.1% and 42.1 ± 1.0%.

`CC(=O)OC[C@H]1O[C@H](Sc2nnc(COc3nc(C)cc(C)c3C#N)o2)[C@H](OC(C)=O)[C@@H](OC(C)=O)[C@H]1OC(C)=O` [Compound 8, 2-((5-(2,3,4,6-Tetra-O-acetyl-α-D-galactopyranosylsulfanyl)-1,3,4-oxadiazol-2-yl)methoxy)-4,6-dimethylpyridine-3-carbonitrile] gave an inhibition at 100 µM ([1]; Homo sapiens, MCF7, 48 h) of 59.8 ± 1.7% and an inhibition at 100 µM (liver HepG2 cancer cells; Homo sapiens, HepG2, 48 h) of 57.8 ± 1.6%.

Molecule `Cc1cc(C)c(C#N)c(OCC(=O)N2CCCCC2)n1` [Compound 13, 4,6-Dimethyl-2-(2-oxo-2-(piperidin-1-yl)ethoxy)nicotinonitrile] has an inhibition at 100 µM ([1]; Homo sapiens, MCF7, 48 h) of 64.6 ± 1.8%, an inhibition at 100 µM (liver HepG2 cancer cells; Homo sapiens, HepG2, 48 h) of 56.4 ± 1.4% and an IC50 (PIM-1 kinase) of 0.0198 ± 0.0011 µM. The “% of kinase inhibition, PIM-1 kinase” value (PIM-1 kinase) was 94.9 ± 2.9%.

In the case of `CCOC(=O)CSc1nnc(COc2nc(C)cc(C)c2C#N)o1` [Compound 3, Ethyl 2-((5-(((3-Cyano-4,6-dimethylpyridin-2-yl)oxy)methyl)-1,3,4-oxadiazol-2-yl)thio)acetate], the inhibition at 100 µM ([1]; Homo sapiens, MCF7, 48 h) is reported as 55.1 ± 2.1% and the inhibition at 100 µM (liver HepG2 cancer cells; Homo sapiens, HepG2, 48 h) is reported as 57.8 ± 1.9%.

With `Cc1cc(C)c(C#N)c(OCc2n[nH]c(=S)o2)n1` [Compound 2, 4,6-Dimethyl-2-((5-thioxo-4,5-dihydro-1,3,4-oxadiazol-2-yl)methoxy)nicotinonitrile] the inhibition at 100 µM ([1]; Homo sapiens, MCF7, 48 h) was 41.9 ± 1.9% and the inhibition at 100 µM (liver HepG2 cancer cells; Homo sapiens, HepG2, 48 h) was 43.5 ± 1.8%.

`COc1cccc2c1C(=O)c1c(O)c3c(c(O)c1C2=O)C[C@@](O)(C(=O)CO)C[C@@H]3O[C@H]1C[C@H](N)[C@H](O)[C@H](C)O1` [doxorubicin, reference compound] showed an inhibition at 100 µM ([1]; Homo sapiens, MCF7, 48 h) of 90.2 ± 2.1%, an IC50 [1, 7] of 2.14 ± 0.1 µM and an inhibition at 100 µM (liver HepG2 cancer cells; Homo sapiens, HepG2, 48 h) of 79.1 ± 2.3%. The IC50 (liver HepG2 cancer cells; [8]) was 2.48 ± 0.1 µM, the IC50 (MCF-10A normal cells) was 15.8 ± 0.63 µM and the tumor weight [6] was 63.4 mg. It also gave a tumor volume [6] of 112.3 mm^3.

`Cc1cc(C)c(C#N)c(OCc2nnc(SCc3ccccc3)o2)n1` [Compound 4, 2-((5-(Benzylthio)-1,3,4-oxadiazol-2-yl)methoxy)-4,6-dimethylnicotinonitrile] gave an inhibition at 100 µM ([1]; Homo sapiens, MCF7, 48 h) of 72.1 ± 2.9% and an inhibition at 100 µM (liver HepG2 cancer cells; Homo sapiens, HepG2, 48 h) of 75.8 ± 2.3%.

Molecule `CCCCCSc1nnc(COc2nc(C)cc(C)c2C#N)o1` [Compound 6, 4,6-Dimethyl-2-((5-(pentylthio)-1,3,4-oxadiazol-2-yl)methoxy)nicotinonitrile] has an inhibition at 100 µM ([1]; Homo sapiens, MCF7, 48 h) of 78.2 ± 2.2%, an inhibition at 100 µM (liver HepG2 cancer cells; Homo sapiens, HepG2, 48 h) of 79.2 ± 2.2% and an IC50 (liver HepG2 cancer cells; [8]) of 5.27 µM. For the same molecule, the IC50 (liver HepG2 cancer cells; [9]) was 6.64 ± 0.28 µM, the IC50 (PIM-1 kinase) was 0.0194 ± 0.0007 µM and the “% of kinase inhibition, PIM-1 kinase” value (PIM-1 kinase) was 94.3 ± 1.3%.

For `CS(=O)(=O)CCNCc1ccc(-c2ccc3ncnc(Nc4ccc(OCc5cccc(F)c5)c(Cl)c4)c3c2)o1` [lapatinib], the IC50 (MCF-7) is given as 4.69 µM.

In the case of `COC(=O)CNC(=O)COc1nc(C)cc(C)c1C#N` [Compound 11, Methyl (2-((3-Cyano-4,6-dimethylpyridin-2-yl)oxy)acetyl)glycinate], the inhibition at 100 µM ([1]; Homo sapiens, MCF7, 48 h) is reported as 78.6 ± 2.3%, the IC50 [1, 7] is reported as 0.73 ± 0.04 µM and the inhibition at 100 µM (liver HepG2 cancer cells; Homo sapiens, HepG2, 48 h) is reported as 68.8 ± 1.6%. The IC50 (PIM-1 kinase) was 0.0423 ± 0.0011 µM and the “% of kinase inhibition, PIM-1 kinase” value (PIM-1 kinase) was 90.1 ± 2.7%.
